Compound activity deposited in PubChem BioAssay by Broad Institute.
GSK3A inh – blockers of GSK3A enzyme activity – biochemical, luminescence, cell-free homogeneous, HTS, primary screen; Glycogen synthase kinase-3 alpha (Homo sapiens), P49840; GSK-3 alpha kinase, ADP-Glo luminescence, 60 min; inhibition, % at 10 µM; 0.1% of 320,000 active;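 active means more than half of replicates show inhibition above 20%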;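 further: GST-tagged GSK-3 alpha with peptide substrate and 25 µM ATP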
STK33 inh – inhibitors of purified STK33 kinase, primary screen, biochemical, ADP-Glo luminescence, homogeneous, cell-free; MBP phosphorylation; 0.073% of 320,000 active; AID 2661, 2010; inhibition, % at 10 µM; Serine/threonine-protein kinase 33 (Homo sapiens), Q9BYT3;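 active means inhibition at or above 25%, using the most active replicate where run in duplicate; inactive means inhibition below 25%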
Target sequence (Q9BYT3 whole entry, looked up): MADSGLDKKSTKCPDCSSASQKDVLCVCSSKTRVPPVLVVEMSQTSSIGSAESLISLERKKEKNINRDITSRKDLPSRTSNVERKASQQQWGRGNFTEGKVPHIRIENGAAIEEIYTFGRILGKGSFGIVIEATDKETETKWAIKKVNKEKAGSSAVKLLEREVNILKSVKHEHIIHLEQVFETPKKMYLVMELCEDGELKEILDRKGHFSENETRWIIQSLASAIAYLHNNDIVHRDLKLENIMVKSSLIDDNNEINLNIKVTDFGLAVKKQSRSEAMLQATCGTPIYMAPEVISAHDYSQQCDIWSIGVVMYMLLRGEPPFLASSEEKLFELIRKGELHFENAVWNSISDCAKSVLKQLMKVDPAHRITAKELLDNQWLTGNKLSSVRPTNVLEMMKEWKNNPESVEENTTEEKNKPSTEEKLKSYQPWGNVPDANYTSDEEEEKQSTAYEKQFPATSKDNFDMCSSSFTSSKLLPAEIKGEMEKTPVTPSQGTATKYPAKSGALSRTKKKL
Dyrk1A ADPGlo – rat Dyrk1A kinase inhibitors, primary screen, biochemical, single point, plate reader; Dual specificity tyrosine-phosphorylation-regulated kinase 1A (Rattus norvegicus), Q63470; ADP-Glo luminescence, NFATc1 peptide; inhibition, % at 12.5 µM; 0.43% of 310,000 active; AID 504441, 2011; in the data active means inhibition above about 50%
GSK3beta inhib – human GSK3beta kinase inhibitors, primary screen, biochemical, cell-free homogeneous, HTS. 0.038% of 300,000 active. activity score (negative = inhibition), % at 10 µM. GST-GSK3beta kinase, ADP-Glo luminescence, 60 min; stronger effect = lower value. AID 2097, 2009;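 active means more than half of replicate wells score below -50%, meaning over 50% inhibition versus plate controls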
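Assay system: GST-fused GSK3beta enzyme, cell-free / Medium: Tris pH 7.5 buffer with MgCl2, DTT, BSA, heparin / Also added: peptide substrate plus 25 µM ATP (final) / Compound: 10 µM single point / Timing: kinase reaction with compound 60 min at room temperature / Detection: ADP-Glo luminescence / Benchmarks: DMSO neutral wells and GW8510 at 20 µM as positive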
CDK5 inh – inhibitors of human CDK5/p35 kinase, primary screen, biochemical, single concentration | Cyclin-dependent kinase 5 (Homo sapiens) + Cyclin-dependent kinase 5 activator 1 (Homo … | Recombinant CDK5/p35, ADP-Glo luminescence, 60 min | inhibition, % at 10 µM | 0.01% of 330,000 active;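 active means highest replicate inhibition of at least 50% and at least 75% of replicates reaching 50%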
ADP-Glo artifact – ADP-Glo luciferase interference without Dyrk1A, dose response, artefact control for Dyrk1A inhibitor project, biochemical, luminescence, cherry-pick, set 02 | AC50, µM (series often up to 12 µM) | shares compounds with Dyrk1A ADPGlo | 1,300 tested, under 10 active | ADP-Glo luciferase artifact assay, no Dyrk1A;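 active means fitted half-maximal dose AC50 no more than ten times the top valid tested dose, with luminescence dropping as dose rises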
Each line names hits and unclear results; the compound was inactive in the other large screens (follow-up assays come after a bar, where shown). The sample as a whole holds a higher share of hits than the screen did.

COCC(C)n1c(SCC(=O)Nc2sccc2C(N)=O)nc2ccccc2c1=O (stereo unspecified)	none (no result: GSK3beta inhib)
CCOc1ccc(N(CC(=O)NCCc2ccccc2)C(=O)CCC(=O)Nc2cc(C)ccn2)cc1	none
CC(C)NC(=O)Nc1cccc2c1O[C@H](CN(C)C(=O)NC1CCCCC1)[C@H](C)CN([C@H](C)CO)C2=O	Dyrk1A ADPGlo 51 (no result: GSK3beta inhib) | ADP-Glo artifact inactive
COc1c(C)cc(C(=O)C2CCCN(Cc3c(C)n(C)n(-c4ccccc4)c3=O)C2)cc1C (stereo unspecified)	none
CCC(C)NC(=O)C1CCCN(S(=O)(=O)c2ccc3c(c2)CC(C)N3C(=O)C2CC2)C1 (stereo unspecified)	Dyrk1A ADPGlo 58 | ADP-Glo artifact inactive
O=C1NC(c2cccc([N+](=O)[O-])c2)Oc2ccccc21 (stereo unspecified)	none
CCC(C)NC(=O)C1CCCN(S(=O)(=O)c2ccc3c(c2)CC(C)N3C(C)=O)C1 (stereo unspecified)	none
C=CCNC(=S)Nc1ccc2cn[nH]c2c1	Dyrk1A ADPGlo 70 | ADP-Glo artifact inactive
CC(=C/c1ccco1)/C=N/NC(=O)c1nnn(-c2nonc2N)c1CN(C)C	GSK3A inh 59
CCCc1c(NC(=O)Nc2ccc(Cl)cc2Cl)cnn1-c1ccccc1	none (no result: Dyrk1A ADPGlo)
CC(=O)c1sc(N/N=C2\CC3CCC2(C)C3(C)C)nc1C (stereo unspecified)	none
Cc1c(C(=O)Nc2cccc([N+](=O)[O-])c2)cnn1-c1ccccc1	none
O=c1c(O)cccc2cc(O)c(O)c(O)c12	Dyrk1A ADPGlo 82 | ADP-Glo artifact inactive
NS(=O)(=O)c1ccc(N=Nc2c(O)c(C(=O)O)cc3ccccc23)cc1	Dyrk1A ADPGlo 54 | ADP-Glo artifact inactive
COc1ccc(/C=C2\SC(N)=NC2=O)cc1	Dyrk1A ADPGlo 83 | ADP-Glo artifact inactive
CCCC(C)C(=O)OCC(=O)Nc1ccc(Br)cc1 (stereo unspecified)	none (no result: Dyrk1A ADPGlo, CDK5 inh)
CCc1ccccc1NC(=O)C1CCCN(S(=O)(=O)c2ccc3c(c2)CC(C)N3C(C)=O)C1 (stereo unspecified)	Dyrk1A ADPGlo 56 | ADP-Glo artifact inactive
Cc1ccc(-c2nn(-c3ccccc3)cc2/C=N/O)cc1	GSK3A inh 78, GSK3beta inhib -52 (no result: Dyrk1A ADPGlo)
c1cncc(-c2csc(-c3cccnc3)n2)c1	Dyrk1A ADPGlo 86 | ADP-Glo artifact inactive
Cc1ccc(NC(=S)Nc2ccc3cn[nH]c3c2)cc1	Dyrk1A ADPGlo 63 | ADP-Glo artifact inactive
O=C(Nc1cccc(-c2nn[nH]n2)c1)c1ccc(Cl)s1	Dyrk1A ADPGlo 76 | ADP-Glo artifact inactive
CCC1Oc2ccc(C)cc2N(CC(=O)N2CCOCC2)C1=O (stereo unspecified)	none
Cc1cc(C(=O)CCC(=O)N(C)CC(=O)Nc2ccccc2Br)c(C)s1	none
Cc1ccc(N=c2oc3cc(O)ccc3cc2C(N)=O)cc1	Dyrk1A ADPGlo 77 | ADP-Glo artifact inactive
CN1CCc2c(sc3c2c(=O)n(-c2ccccc2)c2nncn32)C1	none (no result: GSK3A inh)
NC(=S)Nc1ccc2cn[nH]c2c1	none
O=C1c2ccccc2C(=O)c2c(O)c(O)cc(O)c21	none (no result: GSK3A inh, STK33 inh, GSK3beta inhib)
O=C(O)Cc1ccc(N=Nc2c(O)c(C(=O)O)cc3ccccc23)cc1	none
CS(=O)(=O)c1ccc(-c2cn3cc(C(=O)O)ccc3n2)cc1	Dyrk1A ADPGlo 77 | ADP-Glo artifact inactive
CCOc1ccc(NC(=O)CCC(=O)NNC(=O)Nc2cccc(Cl)c2)cc1	none
N=C(N)c1ccc(N=Nc2c(O)ccc3c2[nH]c2ccccc23)cc1	Dyrk1A ADPGlo 78 (no result: GSK3A inh, STK33 inh, GSK3beta inhib) | ADP-Glo artifact inactive
COC(=O)c1cc(NC(=O)C2COc3ccccc3O2)cc(C(=O)OC)c1 (stereo unspecified)	STK33 inh 29
CC(C)CNC(=O)C1CCN(c2ccc(S(=O)(=O)N3CCOCC3)cc2[N+](=O)[O-])CC1	none
Cn1cnc2c(=O)sc3ccccc3c21	Dyrk1A ADPGlo 70 | ADP-Glo artifact inactive
COc1ccc(-c2csc3ncnc(Sc4nnnn4C)c23)cc1	Dyrk1A ADPGlo 50 (no result: GSK3beta inhib) | ADP-Glo artifact inactive
c1cncc(-c2nc(-c3cccs3)cs2)c1	none
CC(C)(C)C1=Nn2c(nnc2-c2ccccc2F)SC1	Dyrk1A ADPGlo 52 | ADP-Glo artifact inactive
COc1ccc(/C=C2\SC(N3CCc4ccccc4C3)=NC2=O)cc1	Dyrk1A ADPGlo 70 | ADP-Glo artifact inactive
C/C(=C/c1oc2ccc(O)cc2c1[N+](=O)[O-])N(C)C	Dyrk1A ADPGlo 52 | ADP-Glo artifact inactive
NS(=O)(=O)c1ccc(CCNC(=O)COC(=O)C2CCN(c3ccc(C(F)(F)F)cn3)CC2)cc1	none
O=C(O)c1cc2c(s1)-c1ccccc1CC2	none (no result: Dyrk1A ADPGlo)
COc1ccc(N/C=C2\C(=O)CCc3c2oc2cc(Cl)c(O)c(Cl)c32)cc1	Dyrk1A ADPGlo 55 | ADP-Glo artifact inactive
Oc1[nH]c2ccc(Br)cc2c1N=NC(=S)N1CCOCC1	Dyrk1A ADPGlo 63 | ADP-Glo artifact inactive
CC(=O)Nc1ccc(S(=O)(=O)N2CCN(CC(=O)N3CCOCC3)CC2)cc1	none (no result: Dyrk1A ADPGlo)
CC(=O)N1c2ccc(S(=O)(=O)N3CCCC(C(=O)N4CCCC(C)C4)C3)cc2CC1C (stereo unspecified)	none
O=C(COC(=O)CC1CC2CCC1C2)NCc1ccccc1 (stereo unspecified)	none (no result: Dyrk1A ADPGlo, GSK3beta inhib)
CC1CCCCC12NC(=O)N(CC(=O)Nc1sc3c(c1C(N)=O)CCC3)C2=O (stereo unspecified)	GSK3A inh 58
O=C(Cc1ccccc1)c1c[nH]c(C(=O)NCCCN2CCOCC2)c1	none (no result: Dyrk1A ADPGlo)
CC(=O)c1cc2ccc(O)cc2oc1=O	none
Oc1ccc(/C=N/NC(=S)Nc2cccnc2)cc1	none
COc1ccc2c(c1)CCc1cc(C(=O)O)sc1-2	Dyrk1A ADPGlo 55 | ADP-Glo artifact inactive
O=C1NC(=O)c2c(NC(=O)C3CCCO3)cccc21 (stereo unspecified)	none (no result: Dyrk1A ADPGlo)
CCOc1ccc(-n2c(C)nc3cc(C(=O)NCc4ccc5c(c4)OCO5)ccc32)cc1	none
O=C(CSc1nc2[nH]ncc2c(=O)n1-c1ccccc1)NCc1cccs1	none
COc1cc(N2CN=c3s/c(=C\c4ccccn4)c(=O)n3C2)cc(OC)c1OC	Dyrk1A ADPGlo 53 | ADP-Glo artifact inactive
NC1=NC(=O)C(=Cc2ccccc2)S1	none (no result: GSK3A inh, STK33 inh, GSK3beta inhib)
